Calls of active or inactive are those of the source. No cut-off for these calls is given here.
How the values were obtained:
A2780 [1] = experiment: Cytotoxicity against human A2780 cells by ESI; format: functional, cell-based
A2780 [2] = experiment: Cytotoxicity against human A2780 cells by […]; format: functional, cell-based
Outline: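 Cells were exposed to inhibitors together with 1 μg/mL TRAIL for 24 hr. Viability was read by CellTiter-Glo assay.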

[3] = target: RAC-alpha serine/threonine-protein kinase (Homo sapiens) (UniProt P31749); experiment: Inhibition of Akt PH domain (unknown origin) binding to PI(3,4)P2 at 100 uM by lipid overlay assay
Outline: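 Lipid overlay: AktPH domain binding to PI(3,4)P2 spotted on a […] membrane.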

A2780 [4] = experiment: Cytotoxicity against human A2780 cells at 6.25 to 50 uM after 24 hrs by CellTitre-Glo assay; format: functional, cell-based
Outline: (§1)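 Cells were treated with inhibitors alone for 24 hr. Viability was read by CellTiter-Glo luminescence.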

[5] = Inhibition of Akt in human U87MG cells assessed as inhibition of TORC1/p70S6K/S6 pathway at 0.3 to 50 uM after 7 hrs by Western blotting analysis; format: cell-based; conditions: U-87MG ATCC
Outline: (§2)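 U87MG or A2780 cells were exposed to inhibitors for 7 hr. Lysates were Western blotted with phospho-S6 and total S6 antibodies.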

[6] = Bioavailability in ip dosed mouse; format: ADME, organism-based; conditions: in vivo
Outline: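 Bioavailability was calculated from intraperitoneal administration relative to an intravenous 1 mg/kg dose in mouse.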

T47D = experiment: Cytotoxicity against human T47D cells at 6.25 to 50 uM after 24 hrs by CellTitre-Glo assay; format: functional, cell-based; outline: as §1
[7] = Clearance in mouse liver microsomes; format: ADME; conditions: read-out: CLH
Outline: (§3)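 Stability in mouse liver microsomes in vitro. Half-life (min) and intrinsic clearance (μL·min⁻¹·mg⁻¹) were determined.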

[8] = Clearance in mouse at 1 mg/kg, iv; format: ADME, organism-based; conditions: in vivo
[9] = Half life in mouse liver microsomes; format: ADME; outline: as §3
U-87 MG = experiment: Cytotoxicity against human U87MG cells at 6.25 to 50 uM after 24 hrs by CellTitre-Glo assay; format: functional, cell-based; conditions: U-87MG ATCC; outline: as §1
A2780 [10] = experiment: Antimigratory activity against human A2780 cells at 0.75 to 1.5 uM by wound healing assay; format: functional, cell-based
Outline: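 Wound healing: A2780 monolayers were treated with inhibitors and then scratch-wounded. The cell-free area was photographed at set time points, and the open wound area was quantified.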

[11] = Inhibition of Akt in human A2780 cells assessed as inhibition of TORC1/p70S6K/S6 pathway at 0.3 to 50 uM after 7 hrs by Western blotting analysis; format: cell-based; outline: as §2
[12] = Half life in mouse at 1 mg/kg, iv; format: ADME, organism-based; conditions: in vivo

Sequence of RAC-alpha serine/threonine-protein kinase (Homo sapiens) (P31749 whole entry, the tested form may be a part): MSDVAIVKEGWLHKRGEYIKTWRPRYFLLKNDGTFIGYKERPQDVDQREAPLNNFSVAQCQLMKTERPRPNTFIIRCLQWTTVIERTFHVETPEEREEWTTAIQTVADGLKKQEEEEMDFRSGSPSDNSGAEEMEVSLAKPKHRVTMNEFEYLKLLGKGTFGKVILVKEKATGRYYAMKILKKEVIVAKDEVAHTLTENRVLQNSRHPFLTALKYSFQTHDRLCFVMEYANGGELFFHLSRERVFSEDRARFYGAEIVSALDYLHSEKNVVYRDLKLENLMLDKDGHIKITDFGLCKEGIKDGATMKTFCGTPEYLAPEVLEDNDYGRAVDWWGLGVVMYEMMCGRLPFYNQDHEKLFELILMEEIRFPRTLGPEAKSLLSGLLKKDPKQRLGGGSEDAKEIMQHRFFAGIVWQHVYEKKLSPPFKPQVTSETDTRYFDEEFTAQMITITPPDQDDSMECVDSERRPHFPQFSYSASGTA

Row | Structure (SMILES) | EC50 (A2780 [1]) | EC50 (A2780 [2]) | further results
1 | Cc1cc(C)cc(C(=O)c2cn(-c3cc(Cl)ccc3O)nn2)c1 | 57.8 µmol | 30.6 µmol | –
2 | Cc1cc(C)cc(C(=O)c2cn(-c3c(C)cccc3O)nn2)c1 | 104 µM | 98.4 µmol | –
3 | O=C(NCc1cn(-c2cc(Cl)ccc2O)nn1)c1cc(C(F)(F)F)cc(C(F)(F)F)c1 | 16.2 µmol | 14 µmol | –
4 | Cc1ccc(O)c(-n2cc(C(=O)c3ccccc3)nn2)c1 | > 100 µmol | > 100 µmol | –
5 | Cc1cc(C)cc(C(=O)c2cn(-c3ccc([N+](=O)[O-])cc3O)nn2)c1 | 89.1 µmol | 70.5 µmol | –
6 | Cc1cccc(O)c1-n1cc(C(=O)c2ccccc2)nn1 | 8.1 µmol | 8 µmol | –
7 | O=C(c1ccccc1)c1cn(-c2cc(Cl)ccc2O)nn1 | 104 µM | 51.6 µmol | –
8 | O=C(NC(=S)Nc1cc([N+](=O)[O-])cc(Cl)c1O)c1ccccc1 | – | – | inhibition [3]: Active
9 | Cc1cc(C)cc(C(=O)c2cn(-c3ccc(Cl)cc3O)nn2)c1 | > 100 µmol | 64.4 µmol | –
10 | Cc1ccc(O)c(-n2cc(C(=O)c3ccc4ccccc4c3)nn2)c1 | > 100 µmol | > 100 µmol | –
11 | Cc1cccc(O)c1-n1cc(C(=O)c2ccc3ccccc3c2)nn1 | 85.2 µmol | 74.9 µmol | –
12 | Cc1ccc(O)c(-n2cc(C(=O)c3ccc(C(C)C)cc3)nn2)c1 | > 100 µmol | > 100 µmol | –
13 | O=C(c1cc(C(F)(F)F)cc(C(F)(F)F)c1)c1cn(-c2cc(Cl)ccc2O)nn1 | 11.99 µmol | 3.15 µmol | Activity (A2780 [4]): Active; inhibition [5]: Active; bioavailability [6]: 85.1%; Activity (T47D): Active; microsomal CLint [7]: 19.4 µL/min/mg; clearance [8]: 15.5 mL/min/kg; half-life [9]: 1.98 h; Activity (U-87 MG): Active; Activity (A2780 [10]): Active; inhibition [3]: Active; inhibition [11]: Active; half-life [12]: 3.22 h
14 | COc1ccc(Cl)cc1-n1cc(C(=O)c2ccccc2)nn1 | > 100 µmol | > 100 µmol | –
15 | O=C(c1ccc2ccccc2c1)c1cn(-c2cc(Cl)ccc2O)nn1 | > 100 µmol | > 100 µmol | –
16 | Cc1cccc(O)c1-n1cc(C(=O)c2ccc(C(C)C)cc2)nn1 | > 100 µmol | > 100 µmol | –
17 | Cc1cc(C)cc(C(=O)NC(=S)Nc2cc([N+](=O)[O-])ccc2O)c1 | – | – | microsomal CLint [7]: 1260 µL/min/mg; half-life [9]: 0.03 h
18 | Cc1cc(C)cc(C(=O)c2cn(-c3cc(C)ccc3O)nn2)c1 | > 100 µmol | > 100 µmol | –
19 | CC(C)c1ccc(C(=O)c2cn(-c3cc(Cl)ccc3O)nn2)cc1 | 64.1 µmol | 41.6 µmol | –
20 | O=C(c1ccccc1)c1cn(-c2ccc(Cl)cc2O)nn1 | 48.9 µmol | 42.3 µmol | –

— ChEMBL document CHEMBL3596181, “Optimization of the anti-cancer activity of phosphatidylinositol-3 kinase pathway inhibitor PITENIN-1: switching a thiourea with 1,2,3-triazole” (Medchemcomm, 2014)
